Assay outcomes: PubChem BioAssay, Broad Institute
EWS-Fli block – inhibitors of EWS/Fli oncoprotein transcriptional activity; A673 NR0B1-luciferase reporter, viability-normalised; inhibition, % at 12.6 µM; 350,000 tested, 0.67% active; AID 651661;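 active = mean inhibition of at least 50% after viability correction, with every replicate also passing that limit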;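 also: firefly luciferase signal divided by Alamar Blue viability fluorescence both relative to DMSO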
Ecoli rRNA inh – inhibitors of bacterial rRNA selective over humanized ribosomes; E. coli WT GFP vs humanized-ribosome RFP mutants, fluorescence, 24 h; hits give low values; DMSO median 0, no signal -100; GFP signal change (wild-type ribosome), % (concentration not given with the values); 350,000 tested, 1.6% active; AID 720706;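 active = significant combined selectivity score with lowered wild-type GFP, culture density cut under 30%, mutant RFP and density less affected; inactive = any of these conditions unmet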
E-sel inducer – E-selectin induction on HUVECs | HUVEC E-selectin immunofluorescence imaging; normalized: neutral wells 0, TNF-alpha wells 100 | activation, % at 7.58 µM | 260,000 tested, 0.37% active | AID 686992 | P16581;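 active = mean E-selectin-positive cell signal at least 10% of the positive control, reached in at least 60% of replicates, without over 20% cell loss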
Target sequence (P16581 whole entry, looked up): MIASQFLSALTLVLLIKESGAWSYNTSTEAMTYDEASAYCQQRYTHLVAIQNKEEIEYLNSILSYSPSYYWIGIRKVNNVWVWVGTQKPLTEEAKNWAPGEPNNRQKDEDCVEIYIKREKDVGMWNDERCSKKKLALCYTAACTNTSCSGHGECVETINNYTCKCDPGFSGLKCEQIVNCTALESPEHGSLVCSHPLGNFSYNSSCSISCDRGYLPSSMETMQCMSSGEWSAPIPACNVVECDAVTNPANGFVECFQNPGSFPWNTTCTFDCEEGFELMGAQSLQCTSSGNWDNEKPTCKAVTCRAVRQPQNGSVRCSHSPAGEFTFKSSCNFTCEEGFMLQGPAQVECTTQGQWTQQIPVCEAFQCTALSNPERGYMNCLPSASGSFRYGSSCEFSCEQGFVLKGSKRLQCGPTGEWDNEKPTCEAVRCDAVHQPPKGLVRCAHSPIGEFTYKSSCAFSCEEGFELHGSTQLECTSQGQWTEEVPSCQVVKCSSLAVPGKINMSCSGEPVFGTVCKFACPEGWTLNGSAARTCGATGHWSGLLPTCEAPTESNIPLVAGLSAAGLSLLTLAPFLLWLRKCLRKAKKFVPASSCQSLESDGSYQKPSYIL
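Test system: HUVEC | Signal: Immunofluorescence imaging | Read-out: Percent E-selectin-positive cells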
LGR2 antag – Drosophila LGR2 receptor signaling inhibition; HEK293 LGR2, CRE-luciferase, bursicon-stimulated, 4 h; inhibition, % at 9.99 µM; 380,000 tested, 0.35% active; AID 720647;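 active = drop in luminescence signal, shown as inhibition above about 50% in the replicate tests, limit read from the data, passing the limit was not always enough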;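 also: agonist challenge used bursicon conditioned medium at about half maximal strength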
Starred values were filed as active, the others as inactive; / = no result given. Hits are enriched below; roughly 2.4% of the tested compounds scored in any of these assays.

SMILES | EWS-Fli block | Ecoli rRNA inh | E-sel inducer | LGR2 antag
O=C(Cc1ccccn1)N1CC(=O)N2[C@H](CO)[C@@H](c3ccc(C#CCC4CCCC4)cc3)[C@@H]2C1 | 7.4 | -38.1 | 0.2 | 5.0
C/C(=N/NS(=O)(=O)c1cccc([N+](=O)[O-])c1)c1ccncc1 | -4.1 | 16.2 | 28.0* | 5.1
O=C(Nc1cccc(C(=O)O)c1)Nc1ccc2c(c1)OCO2 | 79.3* | 26.0 | / | 97.2*
Cc1nc2sc(-c3ccccc3)cc2c(=O)n1/N=C/N(C)C | -58.6 | -4.3 | / | -19.9
Cc1ccnc(NS(=O)(=O)c2cccc([N+](=O)[O-])c2)c1 | -1.7 | 8.4 | 6.6 | 19.1
COc1ccc(NC(=O)Nc2ccc3c(c2)C(=O)N([C@H](C)CO)C[C@@H](C)[C@@H](CN(C)Cc2ccc4c(c2)OCO4)OCCCC[C@@H](C)O3)cc1 | -13.7 | 0.4 | 0.1 | 14.8
C[C@H]1CCCCO[C@@H](CN(C)C(=O)CCCN(C)C)[C@@H](C)CN([C@@H](C)CO)C(=O)c2cc(NC(=O)c3ccncc3)ccc2O1 | 25.1 | 1.5 | 0.0 | 8.4
O=C(O)c1ccc(-c2noc(-c3cccc(Cl)c3)n2)cc1 | -64.1 | -22.8* | 1.0 | 1.6
COc1ccccc1CNS(=O)(=O)c1ccc(-c2cnc(C3CC3)o2)cc1 | 61.2* | -2.7 | 0.5 | 13.5
Cc1c(CC(=O)O)c(=O)oc2cc3occ(-c4ccccc4)c3cc12 | -8.7 | -19.0* | -0.1 | 5.0
COc1cccc(CN2CCCCN3[C@@H](CO)[C@H](c4ccc(C#Cc5cccnc5)cc4)[C@@H]3C2)c1 | 6.4 | -17.8* | 0.0 | -14.9
O=C(NC1CCCC1)C1C(c2ccc(C(F)(F)F)cc2)=Nc2ccccc2N1C(=O)c1ccccc1 (stereo not given) | -95.0 | 3.2 | 135.6* | -90.7
Cc1cc(C(=O)O/N=C(\N)c2ccc(C(C)(C)C)cc2)no1 | -51.1 | 12.4 | -0.1 | -64.8
COc1ccccc1NC(=O)N1CCCCN2[C@H](CO)[C@H](c3ccc(-c4ccc(C)cc4)cc3)[C@@H]2C1 | 9.1 | -1.0 | -0.3 | 12.3
C[C@@H]1CN([C@@H](C)CO)C(=O)c2cc(NC(=O)NC3CCCCC3)ccc2O[C@@H]1CN(C)S(=O)(=O)c1ccc(Cl)cc1 | 5.8 | -4.2 | 27.4* | -0.8
O=C(C1CCCC1)N1CC[C@@H]2[C@H](CO)Nc3ccc(C4=CCCCC4)cc3[C@@H]21 | 3.5 | -31.9 | 50.1* | 11.7
COc1ccc(CN(C)C[C@@H]2Oc3c(NC(=O)NC(C)C)cccc3C(=O)N([C@@H](C)CO)C[C@@H]2C)cc1 | 1.3 | 6.9 | 2.9 | 6.2
c1ccc(CN2CCC(Nc3nc(-c4cccnc4)nc4ccccc34)CC2)cc1 | -4.6 | -32.5* | -0.1 | 19.9
CN1CCN(C(=O)C[C@H]2CC[C@@H]3[C@H](COC[C@H](O)CN3C(=O)C3CC3)O2)CC1 | -3.5 | 2.9 | 0.0 | 2.3
N/C(=N\OC(=O)Cc1ccc(Cl)cc1)c1ccncc1 | -5.3 | -21.5* | 0.1 | -9.4
COc1ccc(CNc2cccc3[nH]c(C(F)(F)F)nc23)cc1 | -12.3 | 3.5 | 0.0 | -13.3
CCCN(C)C[C@H]1OCCCC[C@H](C)Oc2ccc(NC(=O)CCC(F)(F)F)cc2C(=O)N([C@H](C)CO)C[C@@H]1C | -2.7 | 2.9 | -0.1 | 6.1
COc1ccc(/C=C/C(=O)NC(=S)Nc2cc([N+](=O)[O-])ccc2O)cc1OC | 5.9 | -17.0* | 5.8 | 8.4
CCCCC(=O)N1CCN(c2nc3ccc(Br)cc3s2)CC1 | -34.4 | -19.6* | / | -55.2
COc1ccc(S(=O)(=O)Nc2ccc3c(c2)C(=O)N([C@@H](C)CO)C[C@@H](C)[C@@H](CN(C)C(=O)Nc2cccc4ccccc24)O3)cc1 | 10.2 | -3.0 | 53.0* | -3.2
SMILES | EWS-Fli block | Ecoli rRNA inh | E-sel inducer | LGR2 antag
O=C(C[C@H]1CC[C@@H](NC(=O)Nc2cc(F)ccc2F)[C@H](CO)O1)NCc1ccc2c(c1)OCO2 | 2.5 | -0.1 | 0.1 | -4.2
COc1ccc(-c2csc3nc(-c4ccccc4OC)oc(=O)c23)cc1 | -19.7 | -20.3* | / | 10.9
CCOc1ccccc1N1CCN(C(=O)CSc2ccc3c(c2)OCCO3)CC1 | -1.8 | -1.1 | 78.7* | 18.6
C[C@H]1CCCCO[C@H](CN(C)C(=O)c2ccncc2)[C@@H](C)CN([C@@H](C)CO)C(=O)c2cc(NC(=O)c3ccccc3)ccc2O1 | / | -1.9 | 0.1 | -3.9
COc1ccc(S(=O)(=O)Nc2ccc3c(c2)C(=O)N([C@@H](C)CO)C[C@@H](C)[C@@H](CN(C)S(=O)(=O)c2c(C)noc2C)OCCCC[C@@H](C)O3)cc1 | 13.4 | -2.3 | / | 11.6
OC[C@H]1[C@H](c2ccc(-c3ccc(F)cc3)cc2)[C@@H]2CN(Cc3ccncc3)CCCCN12 | -1.7 | -19.1* | -0.2 | -11.2
CC1=C(C(=O)OCc2ccccc2)C(c2ccccc2Br)NC(=O)N1 (stereo not given) | 14.8 | -34.4* | / | 1.0
O=C(NCC[C@@H]1CC[C@H](NC(=O)C2CCCCC2)[C@H](CO)O1)c1ccc(F)cc1 | -1.1 | 1.0 | 0.6 | 7.9
COc1ccc(NC(=O)Nc2cccc3c2O[C@H](CN(C)Cc2ccc(-c4ccccc4)cc2)[C@@H](C)CN([C@@H](C)CO)C3=O)cc1 | 6.9 | -4.1 | 5.4 | 6.4
Cc1cccc(Nc2nc(N)nc(CCl)n2)c1 | 39.7 | -1.6 | / | -8.7
CNC(=S)N1CCN(c2nc(-c3ccc(Cl)cc3)cs2)CC1 | -27.1 | -25.5* | / | -10.4
COc1ccc(C(=O)NCc2cc(C)nc3ccccc23)cc1 | 53.1* | 3.7 | 0.1 | 37.9
O=C(Nc1cccc2ccccc12)OCc1ccccc1 | -100.4 | 9.3 | -0.1 | -43.5
Cc1ccc(NC(=O)c2ncn(CCCN3CCN(c4ccccn4)CC3)n2)cc1C | -2.7 | -22.2* | 3.4 | 4.6
O=C(NC1CCC1)[C@@H]1[C@@H](CO)[C@@H]2Cn3c(ccc(-c4ccncc4)c3=O)[C@@H]2N1CCc1ccccc1 | -3.8 | -1.5 | -0.4 | 11.3
CCCCNC(=S)Nc1ccccc1Cc1ccccc1 | 4.5 | -42.9* | 4.7 | 8.9
COc1ccccc1NC(=O)CSc1nnnn1Cc1ccccc1 | 0.1 | -29.2* | / | -5.2
O=c1c2c(nc3n1CCCCC3)-c1ccccc1CC21CCCC1 | 3.0 | -36.3* | / | 11.0
COCCN=C1NN=C(c2cc(C)n(CC3CCCO3)c2C)CS1 (stereo not given) | -15.9 | 0.4 | / | 22.0
CC(=O)Nc1cccc(C(=O)/C=C/c2ccc(/C=C/C(=O)c3cccc(NC(C)=O)c3)cc2)c1 | 54.7* | 2.2 | / | -3.6
Cc1c(C(=O)N/N=C/c2ccc(Cl)cc2)[nH]c2ccc(Cl)cc12 | 59.5* | 6.0 | / | -7.4
O=C(Nc1nnc(S(=O)(=O)Nc2ccccc2)s1)c1ccccc1Cl | 6.1 | 4.7 | -0.3 | -12.3
CN1CCN(C(=O)C[C@@H]2CC[C@@H]3[C@@H](COc4ccc(NC(=O)c5cccs5)cc4C(=O)N3C)O2)CC1 | / | 8.7 | / | /
